Active and inactive are the calls of the source. No cut-off for these calls is given here.

In general, IC50 refers to the concentration needed to halve the response being measured.

Assay [1] is described as follows: Selectivity index, ratio of IC50 for human MCF7 cells to IC50 for human HT-29 cells assessed as reduction in cell viability after 72 hrs by alamar blue assay. In kind it is functional. For orientation: The colour change of resazurin is a common sign of viable cells or microbes.
Assay [2] concerns HT-29. The experiment in a line: Antiproliferative activity against human HT-29 cells assessed as reduction in cell viability after 72 hrs by alamar blue assay. The settings on record: HT-29, 72 h. It is filed as functional, cell-based. In a few lines: (§1)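 Cells seeded at 5 x 10^3/well (MCF-7) or 1 x 10^4/well (HT-29, HEK-293T) and treated after 24 h with serial dilutions (0.001-100 µM) in 1% v/v ethanol vehicle. Alamar Blue 10% v/v added at 72 h, then 3-5 h at 37 °C in the dark; fluorescence ex 530/em 590 nm. Viability relative to vehicle; IC50 from dose-response curves; mean of three experiments in triplicate.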

For assay [3], the system named is MCF7. Kind of assay: Antiproliferative activity against human MCF7 cells assessed as reduction in cell viability after 72 hrs by alamar blue assay. It is filed as functional, cell-based. The settings on record: MCF7, 72 h. The gist of the method: as §1
Assay [4] is filed under the species Bos taurus. Kind of assay: Inhibition of bovine brain tubulin polymerization at 10 uM measured at 30 sec interval for 30 mins in presence of GTP by turbidimetry-based spectrophotometric method.

As for `COc1ccc([C@H]2[C@H](c3ccccc3)C(=O)N2c2cc(OC)c(OC)c(OC)c2)cc1`, in assay [1], the “Ratio IC50” value amounted to 0.68. For the same molecule, the 50% inhibitory concentration (IC50) in assay [2] stood at 22 nM; in assay [3] it was 15 nM.
For the molecule `COc1ccc([C@H]2[C@H](O)C(=O)N2c2cc(OC)c(OC)c(OC)c2)cc1Br`, in assay [1], the “Ratio IC50” value amounted to 4.89. The IC50 is 9 nM in assay [2] and 44 nM in assay [3]. The inhibition entry in assay [4] is “Active”.
For the molecule `COc1ccc([C@H]2[C@H](Cl)C(=O)N2c2cc(OC)c(OC)c(OC)c2)cc1I`, the “Ratio IC50” value in assay [1] stood at 2.22. The IC50 in assay [2] worked out at 190 nM; in assay [3], 421 nM.
In the same order, the values of `COc1ccc([C@H]2CC(=O)N2c2cc(OC)c(OC)c(OC)c2)cc1I` are 3.16, 260 nM and 821 nM.
In the same order, the values of `C=C(C)[C@@H]1C(=O)N(c2cc(OC)c(OC)c(OC)c2)[C@H]1c1ccc(OC)c(I)c1` are 1.29, 1050 nM and 1350 nM.
Take `C=C[C@@H]1C(=O)N(c2cc(OC)c(OC)c(OC)c2)[C@H]1c1ccc(OC)c(F)c1`: the IC50 turned out to be 37 nM in assay [2] and 38 nM in assay [3].
`COc1ccc([C@H]2[C@H](c3ccccc3)C(=O)N2c2cc(OC)c(OC)c(OC)c2)cc1Cl`: the “Ratio IC50” value in assay [1] worked out at 9.58. Further, the IC50 in assay [2] amounted to 24 nM; in assay [3], 230 nM.
In the same order, the values of `C=C(C)[C@@H]1C(=O)N(c2cc(OC)c(OC)c(OC)c2)[C@H]1c1ccc(OC)c(Br)c1` are 0.83, 333 nM and 284 nM.
Turning to `COc1ccc([C@H]2CC(=O)N2c2cc(OC)c(OC)c(OC)c2)cc1Br`, the “Ratio IC50” value in assay [1] stood at 0.94. In addition, the 50% inhibitory concentration (IC50) in assay [2] stood at 64 nM; in assay [3], 60 nM.
As to `COc1ccc([C@H]2[C@H](Oc3ccccc3)C(=O)N2c2cc(OC)c(OC)c(OC)c2)cc1Br`, in assay [1], the “Ratio IC50” value was found to be 1.42. Also, the 50% inhibitory concentration (IC50) in assay [2] stood at 577 nM; in assay [3], 818 nM.
In the same order, the values of `C=C[C@@H]1C(=O)N(c2cc(OC)c(OC)c(OC)c2)[C@H]1c1ccc(OC)c(I)c1` are 0.7, 306 nM and 215 nM.
In the case of `COc1ccc([C@H]2[C@H](Oc3ccccc3)C(=O)N2c2cc(OC)c(OC)c(OC)c2)cc1F` (relative stereo), the “Ratio IC50” value in assay [1] is reported as 0.47. The IC50 in assay [2] turned out to be 155 nM; in assay [3], 73 nM.
In the case of `COc1ccc([C@H]2[C@H](c3ccccc3)C(=O)N2c2cc(OC)c(OC)c(OC)c2)cc1Br`, in assay [1], the “Ratio IC50” value was 2. Further, the IC50 was determined as 325 nM in assay [2] and 651 nM in assay [3].
For `COc1ccc([C@H]2CC(=O)N2c2cc(OC)c(OC)c(OC)c2)cc1Cl`, in that order: 0.91, 154 nM and 140 nM.
In the same order, the values of `COc1ccc([C@H]2CC(=O)N2c2cc(OC)c(OC)c(OC)c2)cc1C` are 1.68, 189 nM and 317 nM.
In the same order, the values of `COc1ccc([C@@H]2N(c3cc(OC)c(OC)c(OC)c3)C(=O)C2(Cl)Cl)cc1C` are 2.34, 319 nM and 747 nM.
On to `C=C(C)[C@@H]1C(=O)N(c2cc(OC)c(OC)c(OC)c2)[C@H]1c1ccc(OC)c(C)c1`, for which, in assay [1], the “Ratio IC50” value came out at 2.16. For the same molecule, the concentration for half-maximal inhibition (IC50) in assay [2] was 358 nM; in assay [3], 773 nM.
Turning to `COc1ccc([C@@H]2N(c3cc(OC)c(OC)c(OC)c3)C(=O)C2(Cl)Cl)cc1I`, the “Ratio IC50” value in assay [1] was determined as 3.53. For the same molecule, the values for the IC50 in assay [2] and in assay [3] were 251 nM and 885 nM, respectively.
Regarding `COc1ccc([C@@H]2N(c3cc(OC)c(OC)c(OC)c3)C(=O)C2(Cl)Cl)cc1Cl`, the “Ratio IC50” value in assay [1] is recorded as 0.91. The half-maximal inhibitory concentration (IC50) in assay [2] stood at 154 nM; in assay [3], 140 nM.
As for `COc1ccc([C@H]2[C@H](Cl)C(=O)N2c2cc(OC)c(OC)c(OC)c2)cc1Br`, the “Ratio IC50” value in assay [1] worked out at 3.12. The IC50 in assay [2] turned out to be 194 nM; in assay [3], 603 nM.
For `C=C[C@@H]1C(=O)N(c2cc(OC)c(OC)c(OC)c2)[C@H]1c1ccc(OC)c(C)c1`, in that order: 1.67, 197 nM and 328 nM.
As for `COc1ccc([C@H]2[C@H](Cl)C(=O)N2c2cc(OC)c(OC)c(OC)c2)cc1Cl`, in assay [1], the “Ratio IC50” value stood at 0.63. Moreover, the IC50 in assay [2] was determined as 144 nM; in assay [3] it was 91 nM.
For `COc1ccc([C@H]2[C@H](Oc3ccccc3)C(=O)N2c2cc(OC)c(OC)c(OC)c2)cc1I`, in that order: 0.9, 232 nM and 208 nM.
Turning to `COc1ccc([C@H]2[C@H](Cl)C(=O)N2c2cc(OC)c(OC)c(OC)c2)cc1F`, the figures for the IC50 in assay [2] and in assay [3] were 15 nM and 40 nM, respectively.
As to `C=C[C@@H]1C(=O)N(c2cc(OC)c(OC)c(OC)c2)[C@H]1c1ccc(OC)c(Br)c1`, the “Ratio IC50” value in assay [1] came out at 0.97. The IC50 stood at 91 nM in assay [2] and 88 nM in assay [3].
In the same order, the values of `COc1ccc([C@H]2[C@H](O)C(=O)N2c2cc(OC)c(OC)c(OC)c2)cc1I` are 4.77, 21 nM and 100 nM.
For `C=C(C)[C@@H]1C(=O)N(c2cc(OC)c(OC)c(OC)c2)[C@H]1c1ccc(OC)c(Cl)c1`, in that order: 0.56, 480 nM and 270 nM.
For `C=C[C@@H]1C(=O)N(c2cc(OC)c(OC)c(OC)c2)[C@H]1c1ccc(OC)c(Cl)c1`, in that order: 0.41, 293 nM and 120 nM.
`COc1ccc([C@H]2[C@H](Oc3ccccc3)C(=O)N2c2cc(OC)c(OC)c(OC)c2)cc1C`: in assay [1], the “Ratio IC50” value is on record as 7.14. The IC50 in assay [2] was 313 nM; in assay [3], 2240 nM.
For `COc1ccc([C@H]2[C@H](Cl)C(=O)N2c2cc(OC)c(OC)c(OC)c2)cc1C`, in that order: 1.95, 222 nM and 433 nM.
For `C=C(C)[C@@H]1C(=O)N(c2cc(OC)c(OC)c(OC)c2)[C@H]1c1ccc(OC)c(F)c1`, in that order: 0.48, 678 nM and 323 nM.
For `COc1ccc([C@H]2[C@H](N)C(=O)N2c2cc(OC)c(OC)c(OC)c2)cc1F`, in that order: 2.03, 238 nM and 483 nM.
With `COc1ccc([C@H]2[C@H](c3ccccc3)C(=O)N2c2cc(OC)c(OC)c(OC)c2)cc1C`, the “Ratio IC50” value in assay [1] was 3.02. The IC50 in assay [2] is 153 nM; in assay [3] it was 462 nM.
In the same order, the values of `COc1ccc([C@@H]2N(c3cc(OC)c(OC)c(OC)c3)C(=O)C2(Cl)Cl)cc1F` are 1.48, 117 nM and 173 nM.
Regarding `COc1ccc([C@@H]2N(c3cc(OC)c(OC)c(OC)c3)C(=O)C2(Cl)Cl)cc1Br`, the “Ratio IC50” value in assay [1] is 0.73. Besides, the values for the IC50 in assay [2] and in assay [3] were 1540 nM and 1120 nM, respectively.

The record behind these values is ChEMBL document CHEMBL4680165, “β-Lactams with antiproliferative and antiapoptotic activity in breast and chemoresistant colon cancer cells” (Eur J Med Chem, 2020).
